Drawing on ChEMBL document CHEMBL1124284, “Design of novel inhibitors of aminopeptidases. Synthesis of peptide-derived diamino thiols and sulfur replacement analogues of bestatin” (J Med Chem, 1988), this text covers IC50 for 23 compounds.

The experiment in a line: Inhibition of partially purified soluble aminopeptidase from rat brain. The note with it: read-out: I50. Summed up: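 Enzyme from whole fresh Sprague-Dawley rat brain: homogenized in ice-cold 50 mM Tris-HCl pH 7.4 with 1 mM DTT and 0.01 mM ZnCl2, soluble supernatant taken after 80000g spin, 40–70% ammonium sulfate cut, dialyzed. About 30 μg protein started the reaction with leucine p-nitroanilide (final 100 μM), up to 1 h at 37 °C or room temperature. Released p-nitroaniline read at 550 nm.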
Regarding `CC(C)C[C@@H](NC(=O)[C@H](Cc1ccccc1)NCC(S)[C@@H](N)CC(C)C)C(=O)O` (stereo partly drawn), the IC50 worked out at 4 nM.
The same measure for `CC(C)C[C@@H](NC(=O)[C@H](Cc1ccccc1)NCC(S)[C@@H](N)Cc1ccccc1)C(=O)O` (stereo partly drawn): 1 nM; for `CC(C)C[C@@H](NC(=O)[C@H](Cc1ccccc1)NCC(O)[C@@H](N)Cc1ccccc1)C(=O)O` (stereo partly drawn): 580 nM.
On to `CC(C)C[C@H](NCC(S)[C@@H](N)CC(C)C)C(N)=O` (stereo partly drawn), for which the IC50 was 34 nM.
In the case of `N[C@H](CS)Cc1ccccc1`, the IC50 stood at 39 nM.
Consider `CC(C)C[C@@H](NC(=O)[C@H](Cc1ccccc1)NCCS)C(=O)O`, for which the IC50 is 240000 nM.
As to `CC(C)C[C@H](N)CS`, the IC50 was determined as 10 nM.
For the compound `CC(C)C[C@H](NCC(S)[C@@H](N)Cc1ccccc1)C(N)=O` (stereo partly drawn), the IC50 came to 33 nM.
Turning to `CC(C)C[C@H](NC(=O)C(S)[C@@H](N)Cc1ccccc1)C(=O)O` (stereo partly drawn), the IC50 was found to be 1600 nM.
For the compound `N[C@@H](CS)Cc1ccccc1`, the IC50 turned out to be 6900 nM.
On to `CC(C)CCNCC(S)[C@@H](N)Cc1ccccc1` (stereo in doubt; 53), for which the IC50 is 300 nM.
Regarding `CC(C)CCNCC(S)[C@@H](N)Cc1ccccc1` (stereo in doubt; 54), the IC50 was 20 nM.
The figure for `CC(C)CCNCC(S)[C@@H](N)CC(C)C` (stereo in doubt; 55) is 81 nM; for `CC(C)CCNCC(S)[C@@H](N)CC(C)C` (stereo in doubt; 56) it is 29 nM.
In the case of `CC(C)CCNCC(S)[C@H](N)Cc1ccccc1` (stereo in doubt; 57), the IC50 worked out at 3100 nM.
Take `CC(C)CCNCC(S)[C@H](N)Cc1ccccc1` (stereo in doubt; 58): the IC50 was found to be 600 nM.
For `CC(C)CCNCC(S)[C@H](N)CC(C)C` (stereo in doubt; 59), the IC50 stood at 7500 nM.
With `CC(C)CCNCC(S)[C@H](N)CC(C)C` (stereo in doubt; 60), the IC50 worked out at 2500 nM.
With `CC(C)C[C@H](NCC(S)[C@@H](N)Cc1ccccc1)C(=O)O` (stereo in doubt; 70), the IC50 was determined as 4400 nM.
With `CC(C)C[C@H](NCC(S)[C@@H](N)Cc1ccccc1)C(=O)O` (stereo in doubt; 71), the IC50 worked out at 220 nM.
In the case of `CC(C)C[C@H](NC(=O)C(S)[C@H](N)Cc1ccccc1)C(=O)O` (stereo in doubt; 78), the IC50 was determined as 10000 nM.
The same measure for `CC(C)C[C@H](NC(=O)C(S)[C@H](N)Cc1ccccc1)C(=O)O` (stereo in doubt; 79): 220 nM.
For the compound `CC(C)C[C@H](NC(=O)[C@@H](O)[C@H](N)Cc1ccccc1)C(=O)O` [UBENIMEX], the IC50 is 170 nM.
